Source: PubChem (Broad Institute)
Shown are actives, neighbours in structure and some others; about 1.9% of the full set was active somewhere.
Rtt109 Vps75: inhibitors of C. albicans Rtt109/Vps75 HAT, primary screen, biochemical, ThioGlo CoA-SH fluorescence, plate reader; Histone acetyltransferase RTT109 (Candida albicans (strain SC5314 / ATCC MYA-2876)), …; AID 540336, 2011; inhibition, % at 34.9 µM; purified Rtt109/Vps75, 4 h; 330,000 compounds, 0.16% hits;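 active = inhibition of at least 50% in every replicate; inconclusive = best replicate reaches 50% inhibition but some replicates fall short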
PglD DTNB: C. jejuni PglD acetyltransferase inhibitors, primary screen, biochemical, DTNB colorimetric, single point; UDP-N-acetylbacillosamine N-acetyltransferase PglD (Campylobacter jejuni); purified PglD enzyme, DTNB colorimetric CoA detection; inhibition, % at 12.5 µM; 360,000 compounds, 0.098% hits; AID 602405, 2012; in the data active = inhibition above about 16%, passing the limit was not always enough; inconclusive = no clear call, values can overlap the other calls
Glyco luc inh: increase of ERlucT glycosylation luciferase signal, primary screen, N-linked glycosylation inhibitor project, D54 ERlucT cells, luminescence, set 2; D54 ERlucT glycosylation luciferase reporter, 24 h; percent of 100 nM tunicamycin response; reporter increase, % at 12.5 µM; 360,000 compounds, 0.23% hits; AID 588692, 2011;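 active = mean luciferase reporter signal, scaled so untreated is 0 and the glycosylation-blocking control 100, at or above a set limit in every replicate; inconclusive = mean reaches the limit but not every replicate does; inactive = mean below the limit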;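 also: luciferase carries N-glycosylation sites so blocking glycosylation raises the light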
SR-BI DiI inh: inhibitors of SR-BI mediated HDL lipid uptake, primary screen, ldlA[mSR-BI] cells, fluorescence, single point; Scavenger receptor class B member 1 (Mus musculus), Q61009; ldlA[mSR-BI] CHO cells, DiI-HDL uptake fluorescence, 3 h; inhibition, % at 12.5 µM; 320,000 compounds, 0.96% hits;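 active = mean replicate inhibition of at least 70% and a set share of replicates each scoring 70 or more; inconclusive = meets just one of the two criteria; inactive = fails both criteria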
Target sequence (Q61009 whole entry, looked up): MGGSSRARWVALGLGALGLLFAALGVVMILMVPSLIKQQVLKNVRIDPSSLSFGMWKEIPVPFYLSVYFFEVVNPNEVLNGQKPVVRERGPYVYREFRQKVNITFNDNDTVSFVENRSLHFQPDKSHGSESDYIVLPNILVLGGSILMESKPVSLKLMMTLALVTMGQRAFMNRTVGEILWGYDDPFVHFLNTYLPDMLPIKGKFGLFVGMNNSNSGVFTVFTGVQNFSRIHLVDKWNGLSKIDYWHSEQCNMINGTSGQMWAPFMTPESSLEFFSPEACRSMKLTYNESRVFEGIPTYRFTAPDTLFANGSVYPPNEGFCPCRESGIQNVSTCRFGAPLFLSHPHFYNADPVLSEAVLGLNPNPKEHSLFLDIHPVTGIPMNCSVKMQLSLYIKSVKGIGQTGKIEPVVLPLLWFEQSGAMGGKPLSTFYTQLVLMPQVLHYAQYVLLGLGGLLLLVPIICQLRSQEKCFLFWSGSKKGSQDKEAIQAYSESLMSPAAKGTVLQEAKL
HIV Env fusion: inhibitors of HIV-1 Env-driven cell-cell fusion, primary screen, HeLa-JRFL effector, CEM21 target cells, luciferase. 360,000 compounds, 1.1% hits. AID 651610, 2012. inhibition, % at 12.3 µM;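 active = mean replicate inhibition score of at least 50 and every replicate individually at or above 50; inconclusive = only one of the two criteria met; inactive = mean below 50 and not all replicates reaching 50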
SR-BI uptake up: activators of SR-BI mediated DiI-HDL uptake, primary screen, ldlA[mSR-BI] CHO cells, DiI fluorescence. 320,000 compounds, 0.096% hits. AID 504775, 2011. activation, % at 12.5 µM. 3 h; 100 = double the neutral-control signal;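 active = mean replicate activation of at least 60% and every replicate at or above 60%; inconclusive = mean or all-replicate condition met, but not both; inactive = mean below 60% and not all replicates reaching 60%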
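Material – SR-BI-overexpressing, LDLR-lacking CHO cells · Medium – BSA-supplemented, HEPES-buffered Ham's F12, pH 7.4 · Doses – single concentration · Times – compound with DiI-HDL co-incubation, 3 h at 37 °C · Measured by – bottom-read fluorescence, 550/595 nm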
DiI quench: counter-screen for SR-BI lipid transfer inhibitors: DiI fluorescence quenchers; shares compounds with SR-BI DiI inh; cell-free DiI-HDL fluorescence quenching, 30 min; AC50, µM (top dose mostly 35 µM); 470 compounds, 20% hits; AID 540326;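 active = quenching, a falling signal, with AC50 below a set limit tied to the top valid dose, actives reach about 32 µM in these data; inconclusive = no clear call, values can overlap the other calls; inactive = rising signal, and the rest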
Hits are given with their value.

How did COCCNC(=O)[C@@H]1[C@@H](CO)[C@@H]2Cn3c(ccc(-c4ccccc4F)c3=O)[C@@H]2N1C(=O)C1CCCC1 do in these assays?
PglD DTNB: inactive; HIV Env fusion: inactive

Results for CCCNC(=O)[C@@H]1c2ccccc2C(=O)N(CC23CC4CC(CC(C4)C2)C3)[C@H]1c1ccc(CO)cc1 ?
PglD DTNB: inactive; HIV Env fusion: inactive

What do the screens show for `CNc1nc(-c2ccc3c(c2)CCN3C(=O)c2ccccc2F)c(C)s1`?
Rtt109 Vps75: inactive; PglD DTNB: inactive; Glyco luc inh: inactive; SR-BI DiI inh: inactive; HIV Env fusion: inactive; SR-BI uptake up: inactive; DiI quench: inactive

How did Cc1ccc(OCC(=O)NNC(=O)C2CCN(c3ncnc4sc(C)c(C)c34)CC2)cc1 do in these assays?
Rtt109 Vps75: inactive; Glyco luc inh: inactive; SR-BI DiI inh: 80.0; HIV Env fusion: inactive; SR-BI uptake up: inactive; DiI quench: inactive

What do the screens show for `COc1ccc(OC)c(CCNC(=O)c2ccc(NC3=NC4CS(=O)(=O)CC4S3)cc2)c1` (stereo not given)?
Rtt109 Vps75: inactive; PglD DTNB: inactive; Glyco luc inh: inactive; SR-BI DiI inh: 83.1; HIV Env fusion: inactive; SR-BI uptake up: inactive; DiI quench: inactive

Results for O=C1[C@@H]2Cc3c([nH]c4ccccc34)C(c3cccc([N+](=O)[O-])c3)N2C(=O)CN1CCCO (stereo not given in full) ?
Rtt109 Vps75: inactive; PglD DTNB: inactive; Glyco luc inh: inactive; SR-BI DiI inh: 81.8; HIV Env fusion: inactive; SR-BI uptake up: inactive; DiI quench: inactive

Results for C[C@@H]1CCCCO[C@H](CN(C)Cc2ccc(C(F)(F)F)cc2)[C@@H](C)CN([C@H](C)CO)C(=O)c2cc(NC(=O)Cc3ccccc3)ccc2O1 ?
PglD DTNB: inactive; HIV Env fusion: inactive

What do the screens show for `Cc1cc(C)c2c(c1)NC(c1cc3c(cc1Br)OCO3)C1CC=CC21` (stereo not given)?
Rtt109 Vps75: inactive; PglD DTNB: inactive; Glyco luc inh: inactive; SR-BI DiI inh: inconclusive; HIV Env fusion: inactive; SR-BI uptake up: inactive; DiI quench: inactive

Results for CN(C(=O)COn1nnc2ccc(S(=O)(=O)N3CCOCC3)cc21)c1ccccc1 ?
Rtt109 Vps75: inactive; PglD DTNB: inactive; Glyco luc inh: inactive; SR-BI DiI inh: inactive; HIV Env fusion: inactive; SR-BI uptake up: inactive; DiI quench: inactive

What do the screens show for `CC(C)NC(=O)Nc1ccc2c(c1)C(=O)N([C@@H](C)CO)C[C@@H](C)[C@H](CN(C)S(=O)(=O)c1cn(C)cn1)OCCCC[C@@H](C)O2`?
PglD DTNB: inactive; HIV Env fusion: inactive

How did CN(C)C(=O)C[C@H]1CC[C@H]2[C@H](COc3ccc(NC(=O)NCc4ccccc4)cc3C(=O)N2C)O1 do in these assays?
PglD DTNB: inactive; HIV Env fusion: inactive

How did Cc1ccc(-c2nn(-c3ccccc3)cc2/C=C/C(=O)OCC(=O)NC2CC2)o1 do in these assays?
Rtt109 Vps75: inactive; Glyco luc inh: inactive; SR-BI DiI inh: 72.4; HIV Env fusion: inactive; SR-BI uptake up: inactive; DiI quench: inactive

What do the screens show for `C/C=C/COC(=O)c1[nH]c2c(c1C)C(=O)CC(c1ccco1)C2` (stereo not given)?
Rtt109 Vps75: inactive; PglD DTNB: inactive; Glyco luc inh: inactive; SR-BI DiI inh: 77.8; HIV Env fusion: inactive; SR-BI uptake up: inactive; DiI quench: inactive

What do the screens show for `CO[C@H]1CC[C@H]2CCOc3ccc(C#N)cc3C(=O)N(C)CCCC(=O)N(C)C[C@@H]1O2`?
PglD DTNB: inactive; HIV Env fusion: inactive

What do the screens show for `COc1ccc(CCNC(=O)c2ccc3c(c2)N(Cc2ccc(C)cc2)CCS3)cc1OC`?
Rtt109 Vps75: inactive; PglD DTNB: inactive; Glyco luc inh: inactive; SR-BI DiI inh: 75.3; SR-BI uptake up: inactive; DiI quench: inactive

How did CC(=O)Oc1ccc(C(=O)Nc2cc(NC(=O)c3ccc(OC(C)=O)cc3)cc(C(=O)NC(C)(C)C)c2)cc1 do in these assays?
Rtt109 Vps75: inactive; Glyco luc inh: inactive; SR-BI DiI inh: inactive; HIV Env fusion: inactive; SR-BI uptake up: inactive; DiI quench: inactive

How did CC(C)c1cc(CNC(=O)C2CCC(=O)N(CCc3ccc(Cl)cc3)C2)on1 (stereo not given) do in these assays?
Rtt109 Vps75: inactive; PglD DTNB: inactive; Glyco luc inh: inactive; SR-BI DiI inh: 78.4; HIV Env fusion: inactive; SR-BI uptake up: inactive; DiI quench: inactive

What do the screens show for `CC(C)(C)C(=O)Nc1sc2c(c1-c1nc3ccccc3[nH]1)CCCC2`?
Rtt109 Vps75: inactive; PglD DTNB: inactive; Glyco luc inh: inactive; SR-BI DiI inh: 104.3; SR-BI uptake up: inactive; DiI quench: 8.97µM

How did O=C(N[C@@H]1C/C=C\C[C@H](CC(=O)N(CCO)Cc2ccccc2)C(=O)NC[C@@H](c2ccccc2)OC1=O)OCC1c2ccccc2-c2ccccc21 do in these assays?
Rtt109 Vps75: inactive; PglD DTNB: inactive; Glyco luc inh: inactive; SR-BI DiI inh: 85.4; HIV Env fusion: inactive; SR-BI uptake up: inactive; DiI quench: inactive

How did COc1cc(-c2cc(C(=O)Nc3ccc(S(N)(=O)=O)cc3)c3ccccc3n2)cc(OC)c1OC do in these assays?
Rtt109 Vps75: inactive; PglD DTNB: inactive; Glyco luc inh: inactive; HIV Env fusion: inactive

What do the screens show for `COc1ccc(C2/C=C\CN(S(=O)(=O)c3ccc4ccccc4c3)CC(=O)N2Cc2ccc(F)cc2)cc1` (stereo not given)?
Rtt109 Vps75: inactive; PglD DTNB: inactive; Glyco luc inh: inactive; SR-BI DiI inh: inactive; HIV Env fusion: inactive; SR-BI uptake up: inactive; DiI quench: inactive

Results for COC(=O)c1c(C)[nH]c(C(=O)C(C)OC(=O)C2CC(=O)N(c3ccc(C)cc3)C2)c1C (stereo not given) ?
Rtt109 Vps75: inactive; PglD DTNB: inactive; Glyco luc inh: inactive; SR-BI DiI inh: 77.4; HIV Env fusion: inactive; SR-BI uptake up: inactive; DiI quench: inactive

Results for COc1ccc(CCn2c(C)cc(C(=O)CSc3nc(N)cc(=O)[nH]3)c2C)cc1 ?
Rtt109 Vps75: inactive; PglD DTNB: inactive; Glyco luc inh: inactive; SR-BI DiI inh: 81.1; HIV Env fusion: 69.8; SR-BI uptake up: inactive; DiI quench: inactive

How did O=C(CN1CCN(c2cccc(C(F)(F)F)c2)CC1)Nc1ccc2c(c1)OCCCO2 do in these assays?
PglD DTNB: inactive; Glyco luc inh: inactive; HIV Env fusion: inactive
